# Laboratory results taken from ChEMBL document CHEMBL3525967, “In vitro glucuronidation of the antibacterial triclocarban and its oxidative metabolites” (Drug Metab Dispos, 2012).
# What was measured:
# [1] = biological target: T1, UDP-glucuronosyltransferase 1A6 (Homo sapiens, UniProt P19224); assay: Drug metabolism assessed as human UGT1A6-mediated N-glucuronide-triclocarban formation expressed in baculovirus infected insect sf9 cells incubated for 5 mins prior to UDPGA addition measured after 5 to 30 mins by LC-UV analysis; type: ADME
# T1 sequence (P19224 whole entry): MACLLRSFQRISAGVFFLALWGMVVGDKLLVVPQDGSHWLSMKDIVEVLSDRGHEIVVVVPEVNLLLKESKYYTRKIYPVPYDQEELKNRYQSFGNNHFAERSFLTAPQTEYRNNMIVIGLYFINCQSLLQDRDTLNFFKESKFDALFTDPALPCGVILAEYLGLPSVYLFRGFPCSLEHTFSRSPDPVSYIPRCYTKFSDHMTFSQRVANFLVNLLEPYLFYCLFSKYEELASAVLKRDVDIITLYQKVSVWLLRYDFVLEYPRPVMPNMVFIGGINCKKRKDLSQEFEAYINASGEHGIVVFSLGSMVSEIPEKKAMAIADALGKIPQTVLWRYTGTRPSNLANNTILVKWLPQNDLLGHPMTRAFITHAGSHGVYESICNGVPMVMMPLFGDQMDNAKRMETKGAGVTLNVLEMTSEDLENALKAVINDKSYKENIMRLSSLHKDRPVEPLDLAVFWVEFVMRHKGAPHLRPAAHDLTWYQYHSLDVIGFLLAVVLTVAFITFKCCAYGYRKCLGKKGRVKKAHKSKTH
# Method in brief: (§1)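 Microsomes or UGT Supersomes (5 µg protein) were held 15 min on ice with alamethicin in 100 mM potassium phosphate pH 7.4. TCC was added at 10 µM (2% DMSO) with 10 mM MgCl2 and 10 mM saccharolactone, pre-warmed 5 min at 37 °C, then started with UDPGA. Samples at 5, 10, 15 and 30 min were quenched in ACN. Product was read by LC-UV at 265 nm; rate came from regression over time, three incubations.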
# [2] = Drug metabolism in human intestinal microsomes assessed as N-glucuronide-triclocarban formation incubated for 5 mins prior to UDPGA addition measured after 5 to 30 mins by LC-UV analysis; type: ADME, Intestine, Microsome; method in brief: as §1
# [3] = biological target: T2, UDP-glucuronosyltransferase 1A10 (Homo sapiens, UniProt Q9HAW8); assay: Drug metabolism assessed as human UGT1A10-mediated N-glucuronide-triclocarban formation expressed in baculovirus infected insect sf9 cells incubated for 5 mins prior to UDPGA addition measured after 5 to 30 mins by LC-UV analysis; type: ADME; method in brief: as §1
# T2 sequence (Q9HAW8 whole entry): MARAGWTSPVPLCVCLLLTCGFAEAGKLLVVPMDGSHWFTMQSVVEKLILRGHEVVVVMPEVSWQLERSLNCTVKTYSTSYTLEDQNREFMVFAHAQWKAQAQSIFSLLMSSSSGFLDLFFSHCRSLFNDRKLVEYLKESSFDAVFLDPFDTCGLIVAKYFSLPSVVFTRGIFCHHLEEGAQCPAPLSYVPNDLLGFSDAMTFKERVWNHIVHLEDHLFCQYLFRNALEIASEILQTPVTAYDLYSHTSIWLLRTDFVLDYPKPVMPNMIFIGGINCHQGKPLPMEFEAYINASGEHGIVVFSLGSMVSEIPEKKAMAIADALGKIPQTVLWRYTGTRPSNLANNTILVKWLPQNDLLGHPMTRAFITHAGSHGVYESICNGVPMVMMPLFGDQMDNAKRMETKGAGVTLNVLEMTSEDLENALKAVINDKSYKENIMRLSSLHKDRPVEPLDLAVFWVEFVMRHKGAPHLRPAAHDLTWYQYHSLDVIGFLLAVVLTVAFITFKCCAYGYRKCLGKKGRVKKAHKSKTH
# [4] = biological target: T3, UDP-glucuronosyltransferase 1A8 (Homo sapiens, UniProt Q9HAW9); assay: Drug metabolism assessed as human UGT1A8-mediated N'-glucuronide-triclocarban formation expressed in baculovirus infected insect sf9 cells incubated for 5 mins prior to UDPGA addition measured after 5 to 30 mins by LC-UV analysis; type: ADME; method in brief: as §1
# T3 sequence (Q9HAW9 whole entry): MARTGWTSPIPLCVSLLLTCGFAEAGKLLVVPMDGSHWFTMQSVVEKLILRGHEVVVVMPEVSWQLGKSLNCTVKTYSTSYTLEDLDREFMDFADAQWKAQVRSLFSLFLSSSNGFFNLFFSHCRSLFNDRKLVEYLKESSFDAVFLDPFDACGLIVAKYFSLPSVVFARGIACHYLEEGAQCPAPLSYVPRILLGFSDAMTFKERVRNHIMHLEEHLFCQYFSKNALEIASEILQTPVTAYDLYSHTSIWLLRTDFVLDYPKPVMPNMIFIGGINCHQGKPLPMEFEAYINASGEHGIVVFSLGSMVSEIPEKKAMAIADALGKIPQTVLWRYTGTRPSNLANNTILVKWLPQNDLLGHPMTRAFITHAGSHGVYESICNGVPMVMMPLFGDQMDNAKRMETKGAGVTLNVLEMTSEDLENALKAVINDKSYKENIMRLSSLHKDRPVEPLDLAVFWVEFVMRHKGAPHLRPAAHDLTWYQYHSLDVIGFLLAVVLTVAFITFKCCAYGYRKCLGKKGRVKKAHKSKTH
# [5] = biological target: T4, UDP-glucuronosyltransferase 2B15 (Homo sapiens, UniProt P54855); assay: Drug metabolism assessed as human UGT2B15-mediated N'-glucuronide-triclocarban formation expressed in baculovirus infected insect sf9 cells incubated for 5 mins prior to UDPGA addition measured after 5 to 30 mins by LC-UV analysis; type: ADME; method in brief: as §1
# T4 sequence (P54855 whole entry): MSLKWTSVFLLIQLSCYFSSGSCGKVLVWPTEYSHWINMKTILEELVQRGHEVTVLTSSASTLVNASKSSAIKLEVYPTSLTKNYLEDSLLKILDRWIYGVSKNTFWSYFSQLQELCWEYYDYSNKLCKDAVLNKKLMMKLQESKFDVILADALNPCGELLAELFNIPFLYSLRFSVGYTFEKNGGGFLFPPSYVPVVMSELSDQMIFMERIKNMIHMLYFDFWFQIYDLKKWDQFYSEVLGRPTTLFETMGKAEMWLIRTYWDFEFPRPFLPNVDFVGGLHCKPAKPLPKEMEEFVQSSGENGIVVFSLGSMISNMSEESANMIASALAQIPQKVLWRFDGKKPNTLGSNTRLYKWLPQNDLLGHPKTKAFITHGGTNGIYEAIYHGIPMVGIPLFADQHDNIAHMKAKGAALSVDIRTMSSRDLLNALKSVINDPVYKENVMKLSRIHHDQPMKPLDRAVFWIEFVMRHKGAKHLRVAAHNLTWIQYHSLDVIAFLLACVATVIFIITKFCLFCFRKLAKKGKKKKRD
# [6] = biological target: T3, UDP-glucuronosyltransferase 1A8; assay: Drug metabolism assessed as human UGT1A8-mediated N-glucuronide-triclocarban formation expressed in baculovirus infected insect sf9 cells incubated for 5 mins prior to UDPGA addition measured after 5 to 30 mins by LC-UV analysis; type: ADME; method in brief: as §1
# [7] = Drug excretion in Sprague-Dawley rat urine assessed as 3'-O-glucuronide-triclocarban formation at 1 mg/kg, po by LC-MS analysis; type: ADME, organism-based; parameters: dose 1 mg/kg, route oral; conditions: in vivo
smiles,measurement,setting,value
O=C(Nc1ccc(Cl)cc1)Nc1ccc(Cl)c(Cl)c1 [TRICLOCARBAN],Drug metabolism,[1],metabolite_not_detected
same,Drug metabolism,[2],metabolite_not_detected
same,Drug metabolism,[3],metabolite_not_detected
same,Drug metabolism,[4],metabolite_not_detected
same,Drug metabolism,[5],metabolite_not_detected
same,Drug metabolism,[6],metabolite_not_detected
same,Drug excretion,[7],metabolite_detected
